Converted amounts (≈) assume the structure as drawn. Starred links: 1 amine or outer side, 2 acyl side, 3 side chain; linkers in the order of their positions; H or OH if unused. Positions of bridges follow the written chain, without caps; N, C: chain ends. Non-standard residues stand in square brackets, D forms with d. Residues, ends and D or L forms follow the SMILES beside them. *: point of attachment. pTerphenylCO(4''-OnC5H11) = CCCCCOc1ccc(-c2ccc(-c3ccc(C(=O)*)cc3)cc2)cc1; Orn(4R-OH,5R-OH) = O=C([C@H](C[C@@H](O)[C@@H](O)N[*:3])N[*:1])[*:2]; hTyr(3S-OH,4S-OH) = N[C@H](C(=O)O)[C@H](O)[C@@H](O)c1ccc(O)cc1; Pro(3S-OH,4S-Me) = C[C@H]1CN[C@H](C(=O)O)[C@H]1O; Hyp = O=C(O)[C@@H]1C[C@@H](O)CN1
Tests used:
Type in all cases: functional
[1] = system: Fonsecaea monophora; test: Antimicrobial activity against Fonsecaea monophora isolates after 72 hrs by CLSI M38-A2 protocol method
Method in brief: (§1)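 Broth microdilution per CLSI M38-A2. Isolates grown on potato dextrose agar at 35°C for up to 7 days. Inocula were scraped into saline with 0.05% Tween 40, settled 3 to 5 min, and adjusted at 530 nm to 68 to 71% transmission (1.5 × 104 to 4 × 10^4 CFU/ml). Incubated 72 h at 35°C and read visually against drug-free control: MIC at 100% or ≥50% inhibition depending on drug, MEC microscopically by compact hyphae.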

[2] = system: Fonsecaea pedrosoi; test: Antimicrobial activity against Fonsecaea pedrosoi isolates after 72 hrs by CLSI M38-A2 protocol method; method in brief: as §1
[3] = system: Fonsecaea; test: Antimicrobial activity against Fonsecaea isolates after 72 hrs by CLSI M38-A2 protocol method; method in brief: as §1
[4] = system: Fonsecaea; test: Antimicrobial activity against Fonsecaea nubica isolates after 72 hrs by CLSI M38-A2 protocol method; method in brief: as §1

Structure (SMILES) | MIC50 [1] | MIC90 [1] | MIC50 [2] | MIC90 [2] | MIC50 [3] | MIC90 [3] | MIC [4] | MIC50 [4] | MIC90 [4]
CC[C@H](C)C[C@H](C)CCCCCCCCC(=O)N[C@H]1C[C@@H](O)[C@@H](NCCN)NC(=O)[C@@H]2[C@@H](O)CCN2C(=O)[C@H]([C@H](O)CCN)NC(=O)[C@H]([C@H](O)[C@@H](O)c2ccc(O)cc2)NC(=O)[C@@H]2C[C@@H](O)CN2C(=O)[C@H]([C@@H](C)O)NC1=O [CASPOFUNGIN] | 2 µg/mL (≈ 1.83 µM) | 2 µg/mL (≈ 1.83 µM) | 4 µg/mL (≈ 3.66 µM) | 4 µg/mL (≈ 3.66 µM) | 2 µg/mL (≈ 1.83 µM) | 2 µg/mL (≈ 1.83 µM) | 2 µg/mL (≈ 1.83 µM) | 2 µg/mL (≈ 1.83 µM) | 4 µg/mL (≈ 3.66 µM)
C[C@@H](c1ncncc1F)[C@](O)(Cn1cncn1)c1ccc(F)cc1F [VORICONAZOLE] | 0.063 µg/mL (≈ 0.18 µM) | 0.125 µg/mL (≈ 0.358 µM) | 0.5 µg/mL (≈ 1.43 µM) | 0.5 µg/mL (≈ 1.43 µM) | 0.25 µg/mL (≈ 0.716 µM) | 0.5 µg/mL (≈ 1.43 µM) | 0.25 µg/mL (≈ 0.716 µM) | 0.25 µg/mL (≈ 0.716 µM) | 0.5 µg/mL (≈ 1.43 µM)
OC(Cn1cncn1)(Cn1cncn1)c1ccc(F)cc1F [FLUCONAZOLE] | 16 µg/mL (≈ 52.2 µM) | 32 µg/mL (≈ 104 µM) | 32 µg/mL (≈ 104 µM) | 32 µg/mL (≈ 104 µM) | 16 µg/mL (≈ 52.2 µM) | 32 µg/mL (≈ 104 µM) | 16 µg/mL (≈ 52.2 µM) | 16 µg/mL (≈ 52.2 µM) | 32 µg/mL (≈ 104 µM)
C[C@@H](c1nc(-c2ccc(C#N)cc2)cs1)[C@](O)(Cn1cncn1)c1cc(F)ccc1F [ISAVUCONAZOLE] | 0.125 µg/mL (≈ 0.286 µM) | 0.25 µg/mL (≈ 0.571 µM) | 0.25 µg/mL (≈ 0.571 µM) | 0.25 µg/mL (≈ 0.571 µM) | 0.25 µg/mL (≈ 0.571 µM) | 0.25 µg/mL (≈ 0.571 µM) |  | 0.125 µg/mL (≈ 0.286 µM) | 0.5 µg/mL (≈ 1.14 µM)
CC[C@@H]([C@H](C)O)n1ncn(-c2ccc(N3CCN(c4ccc(OC[C@@H]5CO[C@@](Cn6cncn6)(c6ccc(F)cc6F)C5)cc4)CC3)cc2)c1=O [POSACONAZOLE] | 0.031 µg/mL (≈ 0.0442 µM) | 0.063 µg/mL (≈ 0.0899 µM) | 0.063 µg/mL (≈ 0.0899 µM) | 0.063 µg/mL (≈ 0.0899 µM) | 0.031 µg/mL (≈ 0.0442 µM) | 0.063 µg/mL (≈ 0.0899 µM) | 0.031 µg/mL (≈ 0.0442 µM) | 0.031 µg/mL (≈ 0.0442 µM) | 0.063 µg/mL (≈ 0.0899 µM)
C[C@@H]1[C@H](O)[C@@H](C)/C=C/C=C/C=C/C=C/C=C/C=C/C=C/[C@H](O[C@@H]2O[C@H](C)[C@@H](O)[C@H](N)[C@@H]2O)C[C@@H]2O[C@](O)(C[C@@H](O)C[C@@H](O)[C@H](O)CC[C@@H](O)C[C@@H](O)CC(=O)O[C@H]1C)C[C@H](O)[C@H]2C(=O)O [AMPHOTERICIN B] | 1 µg/mL (≈ 1.08 µM) | 2 µg/mL (≈ 2.16 µM) | 1 µg/mL (≈ 1.08 µM) | 2 µg/mL (≈ 2.16 µM) | 1 µg/mL (≈ 1.08 µM) | 2 µg/mL (≈ 2.16 µM) |  | 1 µg/mL (≈ 1.08 µM) | 2 µg/mL (≈ 2.16 µM)
CCCCCOc1ccc(-c2ccc(-c3ccc(C(=O)N[C@H]4C[C@@H](O)[C@@H](O)NC(=O)[C@@H]5[C@@H](O)[C@@H](C)CN5C(=O)[C@H]([C@@H](C)O)NC(=O)[C@H]([C@H](O)[C@@H](O)c5ccc(O)cc5)NC(=O)[C@@H]5C[C@@H](O)CN5C(=O)[C@H]([C@@H](C)O)NC4=O)cc3)cc2)cc1 [ANIDULAFUNGIN] ({pTerphenylCO(4''-OnC5H11)}-[Orn(4R-OH,5R-OH)]T[Hyp][hTyr(3S-OH,4S-OH)]T[Pro(3S-OH,4S-Me)]; lactam 1-C) | 4 µg/mL (≈ 3.51 µM) | 8 µg/mL (≈ 7.02 µM) | 8 µg/mL (≈ 7.02 µM) | 8 µg/mL (≈ 7.02 µM) |  |  | 2 µg/mL (≈ 1.75 µM) | 2 µg/mL (≈ 1.75 µM) | 8 µg/mL (≈ 7.02 µM)
CCC(C)n1ncn(-c2ccc(N3CCN(c4ccc(OCC5COC(Cn6cncn6)(c6ccc(Cl)cc6Cl)O5)cc4)CC3)cc2)c1=O (configuration not stated) [ITRACONAZOLE] | 0.063 µg/mL (≈ 0.0893 µM) | 0.125 µg/mL (≈ 0.177 µM) | 0.063 µg/mL (≈ 0.0893 µM) | 0.125 µg/mL (≈ 0.177 µM) | 0.063 µg/mL (≈ 0.0893 µM) | 0.125 µg/mL (≈ 0.177 µM) |  | 0.125 µg/mL (≈ 0.177 µM) | 0.25 µg/mL (≈ 0.354 µM)

From ChEMBL document CHEMBL1255398, “In vitro activities of eight antifungal drugs against 55 clinical isolates of Fonsecaea spp” (2010)
